PKA-R2B activ: PKA-R2B complex activation; P22694+P31323; PKA-R2B holoenzyme dissociation, Cy5-IP20 fluorescence polarization; R2B truncated from residue 108, S112A mutant; 0% DMSO only, 100% 113 µM cGMP; activation, % at 11.4 µM; 340,000 tested, 0.079% active; AID 504700;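 active means activation above a cutoff set at the mean over all compounds plus 3 SD, cut at about 18% in these data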;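 further: higher means more holoenzyme dissociation and a rise in polarization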
Rev-erbA mod: modulators of human Rev-erb alpha DNA binding. P20393. Rev-erbα–FITC-DNA binding, fluorescence polarization, 90 min. activity, % at 10 µM. 370,000 tested, 0.79% active. AID 1259318;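 active means activity above about 14%, limit read from the data; passing the limit was not always enough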;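 further: 0% = DMSO wells with 35 nM protein and 100% = DMSO wells with 750 nM protein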
Target sequence (P20393 whole entry, looked up): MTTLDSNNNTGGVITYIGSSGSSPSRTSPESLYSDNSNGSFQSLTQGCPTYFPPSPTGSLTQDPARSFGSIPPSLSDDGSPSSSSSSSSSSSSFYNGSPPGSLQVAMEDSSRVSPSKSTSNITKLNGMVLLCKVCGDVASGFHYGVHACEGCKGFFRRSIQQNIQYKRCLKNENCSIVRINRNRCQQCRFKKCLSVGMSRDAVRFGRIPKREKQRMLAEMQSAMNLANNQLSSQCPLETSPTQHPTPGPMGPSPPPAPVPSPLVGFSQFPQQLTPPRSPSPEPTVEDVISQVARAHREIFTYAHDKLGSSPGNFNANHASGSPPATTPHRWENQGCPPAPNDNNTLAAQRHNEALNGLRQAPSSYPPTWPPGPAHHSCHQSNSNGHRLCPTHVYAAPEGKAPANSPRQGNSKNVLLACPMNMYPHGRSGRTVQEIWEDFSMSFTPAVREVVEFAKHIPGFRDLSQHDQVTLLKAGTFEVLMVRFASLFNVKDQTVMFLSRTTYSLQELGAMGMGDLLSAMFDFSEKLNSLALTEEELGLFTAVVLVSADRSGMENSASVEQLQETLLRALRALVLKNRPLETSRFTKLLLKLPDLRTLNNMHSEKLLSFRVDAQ
NR2E3 ag-1: human photoreceptor-specific nuclear receptor agonism | CHO-S Gal4-NCOR/VP16-NR2E3 two-hybrid, luciferase | Q9Y5X4 | inhibition of corepressor binding, % at 3.98 µM | 360,000 tested, 0.35% active;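 active means inhibition above the mean of all tested compounds plus 3 SD, cut at about 70% in these data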;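 further: 0% = DMSO with NR2E3 transfected cells and 100% = cells lacking NR2E3 construct; higher means lower luciferase signal from less NR2E3 corepressor binding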
NR2E3 ag-2: NR2E3 (human) agonism; Q9Y5X4; GST-NR2E3/biotin-RetCOR TR-FRET, 1536-well; inhibition of corepressor binding, % at 4.78 µM; 320,000 tested, 0.12% active; AID 2300;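 active means percent inhibition above the cutoff of mean plus 3 SD of all tested compounds, set per screening campaign, cut at about 20% in these data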;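 further: 0% = DMSO wells and 100% = biotin wells as full block of FRET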
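Format: 1536-well format; test system: GST-NR2E3 and biotin-RetCOR proteins; read-out basis: percent inhibition of TR-FRET ratio; timing: 5 h incubation at 4 °C; detection: time-resolved FRET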
PKA-R1A act: PKA-R1A complex activation; P00514+P68181; PKA-R1A dissociation, Cy5-IP20 fluorescence polarization; scaled: DMSO 0%, 113 µM cGMP 100%; activation, % at 11.4 µM; 340,000 tested, 0.083% active; AID 504707;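 active means percent activation above the mean of all tested compounds plus 3 SD, cut at about 19% in these data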;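 further: higher means more PKAc released from R1A so a rise in polarization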
PG9 Ab binder: binds the HIV-1 gp120 antibody PG9; TR-FRET gp120-PG9 antibody binding; inhibition, % at 6.7 µM; 360,000 tested, 0.43% active; AID 624416; in the data active means inhibition above about 8.5%
PG9 binder conf: PG9 antibody binding, confirmed | TR-FRET PG9 antibody binding, biochemical | inhibition, % at 6.7 µM | shares compounds with PG9 Ab binder | AID 651571 | 1,500 tested, 90% active; in the data active means inhibition above about 9%
PGV04 counter: counter-screen for PG9 binders: binding control antibody PGV04. shares compounds with PG9 Ab binder. TR-FRET PGV04 antibody-gp120 binding, biochemical. inhibition, % at 6.7 µM. 1,500 tested, 95% active; in the data active means inhibition above about 9.5%
Numbers without * were called inactive; · = not tested or not shown. An excerpt weighted towards active compounds, which were near 1.6% of everything screened.

SMILES	PKA-R2B activ	Rev-erbA mod	NR2E3 ag-1	NR2E3 ag-2	PKA-R1A act	PG9 Ab binder	PG9 binder conf	PGV04 counter
N#Cc1ccc(-c2nc3ccc(Br)cn3c2Cc2cccc(F)c2)cc1	·	2	-50	·	·	4	·	·
Cc1ccc(NC(=O)COC(=O)c2ccc(-n3cccn3)cc2)cc1C	-7	-8	-20	8	-3	13*	18*	29*
CCN(CC)CCOC(=O)/C=C/c1ccccc1	-6	-5	1	1	2	-3	·	·
C[C@@H]1/C=C/CC(=O)N2[C@H](CC(=O)N[C@@H]1c1ccccc1)C[C@@H](C)[C@H]2c1ccccc1	·	-3	·	·	·	·	·	·
COc1cccc(C2/C(=C(\O)c3ccc4c(c3)OCCO4)C(=O)C(=O)N2Cc2cccnc2)c1 (configuration not stated)	-4	-3	-25	12	-4	23*	30*	35*
CC(C)(C)C1CCc2c(sc(NC(=O)C3CC=CCC3C(=O)O)c2C#N)C1 (configuration not stated)	4	-11	23	1	-14	-3	·	·
NC(N)=NS(=O)(=O)c1ccc(NC(=S)NC(=O)c2ccc3c(c2)OCO3)cc1	-6	13	-6	3	-5	9.5*	15*	22*
CC(=O)Nc1ccc(S(=O)(=O)Nc2nc3ccccc3nc2Cl)cc1	4	2	-4	7	3	17*	25*	32*
COc1ccc2nc(C)[nH]c(=O)c2c1	2	-4	-26	0	4	0	·	·
COc1cccc(OCc2nc3c4cnn(-c5ccccc5)c4ncn3n2)c1	4	-4	-17	2	-5	-1	·	·
Cc1ccc(C(C)(C)C)cc1S(=O)(=O)Nc1nc2ccccc2nc1Cl	1	6	10	15	-6	13*	21*	25*
CCc1ccccc1NC(=O)CC1S/C(=N\c2nccs2)N(CC)C1=O (configuration not stated)	1	-5	5	-1	5	15*	9.0*	12*
Cc1cccc(NC(=O)CNC(=O)c2sc3ccccc3c2Cl)n1	-12	7	2	-7	-2	12*	4	41*
Cc1cccc(C(=O)N[C@H]2CC[C@@]34CCCN3C(=O)CCC[C@H]4[C@H]2C)c1	·	-3	·	·	·	·	·	·
Cc1cc(SCC(=O)NCC2CCCO2)nc2ccccc12 (configuration not stated)	-6	7	8	8	3	12*	17*	20*
CC1CCC2(CCC(=O)N2CCCOC(=O)NC(C)(C)C)CC1 (configuration not stated)	·	-3	·	·	·	·	·	·
CCN(CC)c1ccc(/C=C(\C#N)C(N)=O)cc1	-5	9	10	·	-21	-7	·	·
O=C(CCCn1c(SCc2cccc(F)c2)nc2ccccc2c1=O)NCC1CCCO1 (configuration not stated)	4	0	3	-2	-8	13*	9.5*	13*
CCc1cc2ccccc2nc1SCC(=O)Nc1cc(C)on1	7	16	-17	-2	-2	22*	22*	30*
CCOC(=O)CNC(=O)CSc1nc(C(C)C)nc2c1cnn2-c1ccccc1	-4	-1	-20	·	4	8.6*	10*	15*
COC(=O)C1CN(Cc2ccc(F)cc2)CCS(=O)(=O)N1Cc1ccc(C)cc1 (configuration not stated)	·	-6	·	·	·	·	·	·
CCOC(=O)Cn1c(=NC(=O)CSC(C)=O)sc2cc(OC)ccc21	-9	-2	7	7	-3	13*	18*	23*
Cc1cc(SCC(=O)NC2CC2)nc2ccccc12	-9	-3	-2	·	-4	11*	12*	16*
CC1NC(=O)NC1CCCCC(=O)O (configuration not stated)	17	-5	-27	0	-7	-1	·	·
CC(C)(N[C@@H](Cc1ccccc1)C(=O)NCC(c1ccccc1)c1ccccc1)C(=O)NC1CCCCC1	·	-4	·	·	·	·	·	·
SMILES	PKA-R2B activ	Rev-erbA mod	NR2E3 ag-1	NR2E3 ag-2	PKA-R1A act	PG9 Ab binder	PG9 binder conf	PGV04 counter
CC(=O)c1cc2c(=O)c3ccccc3oc2nc1C	-7	0	-12	-3	5	-1	·	·
CCCC1=C(C(=O)OCC)C(c2ccc(O)cc2)n2ncnc2N1 (configuration not stated)	-1	-1	2	0	2	-2	·	·
COc1ccc(C(=O)N/N=C/c2sc3ccccc3c2O)cc1	2	·	-13	-12	8	·	·	·
CCn1c(Cc2ccccc2)nnc1SCC(=O)Nc1nc2ccccc2s1	2	6	-13	5	1	17*	29*	40*
Cc1ccc(O)c(N=CC2=C(O)c3ccccc3C2=O)c1	-17	6	-49	14	-10	18*	24*	31*
O=c1c(Br)c(Br)cnn1-c1ccccc1	-10	1	34	·	3	13*	18*	28*
CC(C)CCOc1ncnc2c1sc1nc3c(cc12)CSC(C)(C)C3	-1	19	-18	·	-5	26*	5	29*
CCOC(=O)CSc1nc(C)cc(C)c1C#N	14	-2	7	0	-7	0	·	·
COc1ccc(O)c(/C=C(\C#N)C(=O)Nc2cccnc2)c1	-9	6	-48	-1	0	24*	13*	16*
CC(C)(C)C(=O)Cn1c(=O)n(-c2ccc(F)cc2F)c(=O)c2sccc21	-1	-2	-35	-3	-17	12*	5	7
Cc1cc2sc(C(=O)O)c(C)c2s1	-3	6	6	6	-12	16*	21*	28*
CN(CC(=O)NCC(=O)Nc1ccc(F)cc1)CC(=O)Nc1ccc(Cl)c(C(F)(F)F)c1	-16	2	-14	·	4	-1	·	·
CCOC(=O)c1cc(-c2ccc(C)cc2)nc2nc(SC)[nH]c(=O)c12	10	1	19	1	-6	24*	33*	34*

Source: PubChem BioAssay (several laboratories)
